# Assay results reported in PubChem BioAssay.
# Activity calls are given as the source filed them.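 The calls were made as follows, unless noted: active = NADPH fluorescence slope more negative than the mean of all samples by about 3 SD, 99.7% confidence; inactive = the rest.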
# Tests used:
# [1] = inhibitors of TNFa-induced NFkB p65 translocation, primary screen, imaging, HUVEC, MLSMR starter and 10KST1 sets (AID 438;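 active = inhibition above 20% together with a positive visual image hit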;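 also: compound added about 3h40 before a 20 min TNFalpha stimulation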;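 as to inhibition: signal is the nuclear over cytoplasmic p65 intensity ratio per well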); conditions: HUVEC TNFa-induced p65 nuclear translocation; cell count: measured here: nuclei count (cytotoxicity indicator), at 2.08 µM unless noted; inhibition: at 2 µM, stronger effect = higher value unless noted
# [2] = endothelial E-selectin expression blockers – imaging, HUVEC, immunofluorescence, MLSMR starter and 10KST1 sets, primary screen (AID 487;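 active = visually confirmed hit in the image check and inhibition above 20%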;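 as to inhibition: signal is fraction of cell area covered by stained E-selectin grains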;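 as to nuclei count: 100% = median nuclei count of all wells on the same plate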); conditions: HUVEC TNFalpha-induced E-selectin immunofluorescence imaging, at 2 µM; inhibition: stronger effect = higher value; nuclei count: measured here: cell number, toxicity
# [3] = Primary imaging screen for DUSP6 inhibitors that restore phospho-Erk in transfected HeLa cells, chemical complementation (AID 609;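 active = compounds giving at least 50% inhibition in the cell-based MKP-3 phosphatase rescue imaging test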;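 as to inhibition: phospho-Erk level distribution per well compared with pooled transfected vehicle control wells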); conditions: HeLa MKP-3 transfected, phospho-Erk imaging KS statistic, at 10 µM
# [4] = target: Dual specificity protein phosphatase 6 (Homo sapiens) (UniProt Q16828); experiment: as above; conditions: HeLa MKP-3 transfected, phospho-Erk imaging KS statistic, at 10 µM, stronger effect = higher value
# [5] = target: Voltage-gated potassium channel subunit beta-2 (Rattus norvegicus) (UniProt P62483); experiment: inhibitors of rat Kvbeta2 reductase activity – biochemical, NADPH fluorescence, primary screen (AID 622;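 active = fluorescence slope higher than the sample average by over 3 SD, cut at about -0.22 in these data, passing the limit was not always enough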;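 also: slope of raw intensity against log time taken from 70 to 1610 s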); conditions: recombinant KvBeta, 4-cyanobenzaldehyde reduction, at 10 µM, stronger effect = higher value
# [6] = target: Voltage-gated potassium channel subunit beta-2 (Rattus norvegicus) (UniProt P62483); experiment: enhancers of rat Kvbeta2 NADPH turnover – biochemical, NADPH fluorescence, primary screen (AID 623); conditions: Recombinant KvBeta, NADPH fluorescence decrease slope, 10 min; at 10 µM; stronger effect = lower value;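 also: fluorescence intensity change per second fitted from 20 to 320 s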
# [7] = target: Alpha-2C adrenergic receptor (Homo sapiens) (UniProt P18825); experiment: compounds altering alpha2C-coupled GIRK flux – cell-based, HEK293 alpha2C/GIRK1/2, thallium flux, primary screen (AID 624;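 active = fluorescence slope after compound addition differing from the mean of all screened samples at 99.7% confidence, in either direction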;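 also: slope of fluorescence ratio to pre-addition baseline per second over 15 to 24 s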); conditions: thallium flux BTC fluorescence, at 10 µM, actives lie on both sides
# [8] = inhibitors of larval lipid processing in zebrafish, primary screen, whole organism, PED6 fluorescence, gall bladder and intestine (AID 686;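 active = a full or partial loss of lipid-probe fluorescence in the fish gall bladder, intestine or both, judged by eye; inactive = no fluorescence loss, or compound toxic to the fish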;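 also: larvae 5 to 7 days old with five fish per well; signal comes from phospholipase A2 cleavage of quenched PED6 carried via bile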); conditions: Zebrafish larvae PED6 lipid processing, fluorescence scoring
# How it was run: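 Incubation: overnight exposure of larvae to compound plus PED6 / Test system: live zebrafish larvae aged 5-7 days, whole organism / Amount: 5 larvae per well / Read-out basis: visual per-well fluorescence inhibition score / Signal: visual fluorescence microscopy scoring of gall bladder, gut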
# [9] = loss of swimming-algae plug formation – whole organism, Chlamydomonas reinhardtii, WT vs cilia-less mutant, absorbance, 96-well, primary screen (AID 463189;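 active = inhibition at or above 50% relative to wild type and mutant plate controls; inactive = inhibition below 50%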;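 also: 0% = wild type cc124 cells in DMSO and 100% = ciliumless bld1 mutant cells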); conditions: Chlamydomonas reinhardtii gravitaxis, OD600 absorbance, 2 days; at 10 µM; stronger effect = higher value
# [10] = measured here: cell density z-score
# [11] = measured here: nuclear c-Myc green intensity z-score
# [12] = measured here: nuclear pErk red intensity z-score, stronger effect = higher value
# Chain of Dual specificity protein phosphatase 6 (Homo sapiens) (Q16828 whole entry, looked up): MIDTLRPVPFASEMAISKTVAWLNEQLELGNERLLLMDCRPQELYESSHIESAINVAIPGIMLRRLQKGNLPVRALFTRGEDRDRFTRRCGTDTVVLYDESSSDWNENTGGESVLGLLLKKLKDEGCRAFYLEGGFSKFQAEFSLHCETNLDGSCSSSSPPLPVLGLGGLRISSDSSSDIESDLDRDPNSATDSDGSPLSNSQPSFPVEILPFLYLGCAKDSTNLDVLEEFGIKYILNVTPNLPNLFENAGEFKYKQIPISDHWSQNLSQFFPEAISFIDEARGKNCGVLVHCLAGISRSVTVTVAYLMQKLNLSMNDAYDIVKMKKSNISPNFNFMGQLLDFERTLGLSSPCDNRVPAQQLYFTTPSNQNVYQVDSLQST
# Chain of Voltage-gated potassium channel subunit beta-2 (Rattus norvegicus) (P62483 whole entry, looked up): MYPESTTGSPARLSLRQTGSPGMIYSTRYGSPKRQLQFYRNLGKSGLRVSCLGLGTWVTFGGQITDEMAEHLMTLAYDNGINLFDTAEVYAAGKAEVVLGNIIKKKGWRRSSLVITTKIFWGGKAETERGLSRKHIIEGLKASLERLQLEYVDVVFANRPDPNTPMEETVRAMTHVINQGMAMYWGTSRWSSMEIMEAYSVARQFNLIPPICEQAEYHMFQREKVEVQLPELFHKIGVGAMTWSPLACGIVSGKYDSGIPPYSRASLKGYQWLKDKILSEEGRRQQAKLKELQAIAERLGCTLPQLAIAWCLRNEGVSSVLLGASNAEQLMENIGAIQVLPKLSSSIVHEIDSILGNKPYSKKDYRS
# Chain of Alpha-2C adrenergic receptor (Homo sapiens) (P18825 whole entry, looked up): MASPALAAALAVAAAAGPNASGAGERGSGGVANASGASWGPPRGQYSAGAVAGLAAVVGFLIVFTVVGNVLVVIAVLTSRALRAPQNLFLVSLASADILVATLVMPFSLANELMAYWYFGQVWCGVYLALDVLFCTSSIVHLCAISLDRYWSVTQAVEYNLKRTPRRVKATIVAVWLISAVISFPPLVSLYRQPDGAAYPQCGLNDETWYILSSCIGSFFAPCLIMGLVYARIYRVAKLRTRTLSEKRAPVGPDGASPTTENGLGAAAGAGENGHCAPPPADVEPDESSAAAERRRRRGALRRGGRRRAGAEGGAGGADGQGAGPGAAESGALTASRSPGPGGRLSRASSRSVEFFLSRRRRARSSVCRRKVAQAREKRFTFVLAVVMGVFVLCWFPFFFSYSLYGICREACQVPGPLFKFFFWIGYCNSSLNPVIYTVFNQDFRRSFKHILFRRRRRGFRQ
SMILES,cell count [1],inhibition [1],inhibition [2],nuclei count [2] [%],"z-score [3, 10]","z-score [3, 11]","z-score [3, 12]",inhibition [4],fluorescence slope [5],NADPH fluorescence slope [6],slope [7],outcome [8],inhibition [9]
CC(=C1C(=O)c2ccccc2C1=O)N1CCN(CCN=Cc2c(O)n(C)c(=O)n(C)c2=O)CC1,584,-2.8% (inactive),-90.4% (inactive),138,-0.147,0.321,0.747,1.98% (inactive),-0.482 (inactive),-2e-05 (inactive),0.00537 (inactive),inactive,18.5% (inactive)
CC(C)OC(=O)c1c(N)n(Cc2ccco2)c2nc3ccccc3nc12,337,-5.5% (inactive),-136% (inactive),108,-1.01,1.4,-1.07,-4.7% (inactive),-0.101 (inactive),1e-05 (inactive),0.00512 (inactive),inactive,1.76% (inactive)
CNCCc1nc(N)n[nH]1,570,-4.9% (inactive),-160% (inactive),139,1.42,-0.447,-0.807,27.8% (inactive),-0.507 (inactive),-4.4e-05 (inactive),0.00445 (inactive),inactive,24% (inactive)
CCCc1nc2ccccc2c(=O)n1-c1ccccc1OC,587,-5.2% (inactive),-140% (inactive),134,-0.589,-0.508,-0.325,-4.78% (inactive),-0.375 (inactive),-2e-05 (inactive),0.00541 (inactive),inactive,-2.29% (inactive)
CCN(CC)CCN=Cc1c(O)n(CCc2ccccc2)c(=O)[nH]c1=O,479,7.8% (inactive),-1.8% (inactive),88.8,0.714,-0.47,-1.29,28% (inactive),-0.368 (inactive),9.5e-06 (inactive),0.00625 (inactive),inactive,-6.45% (inactive)
O=c1[nH]c(=O)n(Cc2ccco2)c(O)c1C=NCCN1CCOCC1,680,-12.4% (inactive),-84.8% (inactive),179,0.97,-1.61,0.194,-8.95% (inactive),-0.384 (inactive),-2.1e-05 (inactive),0.00707 (inactive),inactive,-10.1% (inactive)
CC1CCC(C(C)C)C(OP(N)(=O)c2ccccc2)C1 (configuration not stated),413,-4.7% (inactive),-225% (inactive),189,1.77,-0.238,0.0184,36.1% (inactive),-0.406 (inactive),-7.4e-05 (inactive),0.00486 (inactive),inactive,1.67% (inactive)
O=c1[nH]c(=O)n(-c2cccc(Cl)c2)c(O)c1C=NCCN1CCCCC1,506,1.5% (inactive),-67.4% (inactive),143,-0.817,1.06,1.7,15% (inactive),-0.435 (inactive),-5.4e-05 (inactive),0.00582 (inactive),inactive,-0.905% (inactive)
CN1CCc2nc3sc(C#N)c(N)c3c(-c3cccs3)c2C1,596,-16.8% (inactive),-65% (inactive),165,0.586,-0.275,0.463,6.51% (inactive),-0.362 (inactive),-6e-05 (inactive),0.00412 (inactive),inactive,-2.74% (inactive)
COc1cccc(CN2CCN(C(=O)COc3ccc4ccccc4c3)CC2)c1,430,-6% (inactive),-195% (inactive),210,-0.132,-0.0858,-0.507,11% (inactive),-0.354 (inactive),-4.1e-06 (inactive),0.00527 (inactive),inactive,16.5% (inactive)
O=C1C2CCN(CC2)[C@@H]1Cc1ccc2ccccc2c1O,542,-18.4% (inactive),-159% (inactive),135,0.277,-1,-0.726,9.91% (inactive),-0.498 (inactive),-6.4e-05 (inactive),0.00747 (inactive),inactive,9.49% (inactive)
CCN(CC)c1ccc(N=Cc2c(O)n(-c3ccccc3C)c(=O)[nH]c2=O)cc1,337,3.8% (inactive),-48.3% (inactive),172,-0.126,0.959,0.0511,7.01% (inactive),-0.394 (inactive),-0.000163 (inactive),0.00909 (inactive),inactive,24.7% (inactive)
CCOc1ccc(Cc2c(O)[nH]c(=O)[nH]c2=O)cc1,618,-8.4% (inactive),-94.6% (inactive),180,-2.58,1.33,1.61,3.56% (inactive),-0.34 (inactive),-3.4e-06 (inactive),0.00464 (inactive),inactive,18.5% (inactive)
CCC(=NCCN1CCCCC1)c1c(O)n(C)c(=O)n(C)c1=O,605,0.7% (inactive),-61.5% (inactive),154,0.767,-1.21,0.171,7.83% (inactive),-0.517 (inactive),-3.9e-05 (inactive),0.00466 (inactive),inactive,18% (inactive)
COc1ccc(-n2c(SC)nc3ccccc3c2=O)cc1,594,-3.7% (inactive),-93.7% (inactive),134,-0.0992,-1.67,-0.0859,4.25% (inactive),-0.492 (inactive),-0.000141 (inactive),0.00471 (inactive),inactive,12.5% (inactive)
O=c1[nH]c(=O)n(Cc2ccccc2)c(O)c1C=NCCN1CCNCC1,548,-7.6% (inactive),-71.4% (inactive),125,-0.72,0.623,-0.0503,7.93% (inactive),-0.51 (inactive),-3.8e-05 (inactive),0.00654 (inactive),inactive,-6.44% (inactive)
CN(C)CCc1nn[nH]n1,586,-12.8% (inactive),-15.2% (inactive),115,-0.419,0.458,0.261,1.75% (inactive),-0.47 (inactive),-0.000339 (inactive),0.00441 (inactive),inactive,25.8% (inactive)
Cc1c(N=Cc2c(O)n(CCc3ccccc3)c(=O)[nH]c2=O)c(=O)n(-c2ccccc2)n1C,613,-20.6% (inactive),-12.1% (inactive),104,1.02,-1.15,-0.939,14.4% (inactive),-0.465 (inactive),-1.6e-05 (inactive),0.00632 (inactive),inactive,41.8% (inactive)
O=C1NCCN2CCCC12 (configuration not stated),549,-10.8% (inactive),-50.9% (inactive),158,-1.06,-1.18,1.73,-0.608% (inactive),-0.497 (inactive),-0.000122 (inactive),0.00514 (inactive),inactive,13.6% (inactive)
